# Runt-CBFb FRET: inhibitors of RUNX1 Runt–CBFb binding, primary screen, biochemical, FRET, Cerulean-Runt, Venus-CBFb, uHTS | Runt-related transcription factor 1 (Homo sapiens) + Core-binding factor subunit beta … | inhibition, % at 20 µM | Cerulean-Runt/Venus-CBFb FRET ratio 530/480, 1 h | AID 1496, 2009 | 220,000 tested, 0.46% active;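 active = inhibition over about 50% at 20 µM in the single-dose screen, limit read from the data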;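 note: 0% = DMSO wells and 100% = excess unlabeled CBFb competitor control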
# Target sequence (Q01196 whole entry, looked up): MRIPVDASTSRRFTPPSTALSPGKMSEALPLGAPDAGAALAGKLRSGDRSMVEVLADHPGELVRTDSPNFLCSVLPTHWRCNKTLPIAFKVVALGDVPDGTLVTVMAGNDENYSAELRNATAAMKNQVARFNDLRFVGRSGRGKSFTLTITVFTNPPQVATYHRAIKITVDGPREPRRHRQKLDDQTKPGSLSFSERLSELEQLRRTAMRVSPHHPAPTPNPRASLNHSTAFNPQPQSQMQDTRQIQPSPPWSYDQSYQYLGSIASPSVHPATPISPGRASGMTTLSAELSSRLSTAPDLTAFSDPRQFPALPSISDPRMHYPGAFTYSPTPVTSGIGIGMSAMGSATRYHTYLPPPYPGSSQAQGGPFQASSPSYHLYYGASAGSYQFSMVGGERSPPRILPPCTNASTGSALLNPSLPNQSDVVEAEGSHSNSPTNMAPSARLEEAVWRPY
# Target sequence (Q13951 whole entry, looked up): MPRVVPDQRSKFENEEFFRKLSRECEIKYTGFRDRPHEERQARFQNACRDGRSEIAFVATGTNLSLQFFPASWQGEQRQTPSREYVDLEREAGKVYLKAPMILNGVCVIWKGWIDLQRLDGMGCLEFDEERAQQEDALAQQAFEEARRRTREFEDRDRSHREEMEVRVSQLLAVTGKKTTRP
#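 Measured by: fluorescence energy transfer, 422 nm excitation, 530/480 nm emission; Assay system: Cerulean-Runt domain; Medium: Tris pH 7.5 buffer with BSA; Measure: loss of energy transfer signal; Controls: 5 µM unlabeled CBFb as full-inhibition high control; Incubation: protein complex preformed 1 h, compound exposure 1 h, room temperature, dark.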
# Wee1 degr inh: Wee1 degradation inhibitors, primary screen, cell-based, HeLa, Wee1K328M-luciferase, luminescence. 220,000 tested, 1.2% active. Wee1-like protein kinase (Homo sapiens), P30291. HeLa Luc-Wee1K328M stability; 100% = proteasome inhibitor MG132 effect. reporter increase, % at 5 µM;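 active = activation above the mean of all tested compounds plus 3 SD, set per screening run, cut at about 8.8% in these data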;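 note: cells exposed to compound for 20 h before luminescence read; 0% = DMSO alone and 100% = MG132 at 30 µM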
# RanGTP-Imp inh: inhibitors of RanGTP-importin-beta interaction, primary screen, biochemical, FRET, CFP-Ran, YFP-importin-beta, homogeneous; Ran GTPase (GTP-bound) - importin-beta complex; cell-free CFP-Ran/YFP-importin-beta FRET ratio; inhibition, % (no concentration beside the values); 300,000 tested, 1.1% active;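 active = more than half of the replicate wells show a fall in the fluorescence ratio signal beyond about 16%, limit read from the data, passing the limit was not always enough; inconclusive = exactly half of the replicate wells pass the set limit; inactive = fewer than half of replicates pass the limit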;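 note: 0% = DMSO wells and 100% = Ran loaded with GDP instead of GTP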
# AI-2 QS mod: Vibrio harveyi AI-2 quorum sensing modulators, primary screen, JMH597 strain, luminescence/OD600 ratio; activity change, % at 7.5 µM; Vibrio harveyi JMH597 AI-2 luminescence/OD600 ratio, 9 h; hits give low values; strain lacks LuxN and CqsS sensors; 0 = neutral-control median; 300,000 tested, 0.4% active; in the data active = activity change below about -75%, passing the limit was not always enough; inconclusive = no clear call, values can overlap the other calls;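 note: luminescence divided by OD600 gain over 9 h not by final OD600 alone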
# KLK7 zymogen act: proKLK7 zymogen activators, primary screen, biochemical, fluorescence intensity. Kallikrein-7 (Homo sapiens), P49862. purified proKLK7, EDANS-DABCYL substrate fluorescence; 100% is mature enzyme control, 0% vehicle. activation, % at 7 µM. 370,000 tested, 0.9% active;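 active = activation above the mean of all tested compounds plus 3 SD, computed per campaign excluding outliers beyond control limits, cut at about 13% in these data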
# Runt-SMMHC FRET: inhibitors of RUNX1 Runt–CBFb-SMMHC binding, primary screen, biochemical, FRET, Cerulean-Runt, Venus-CBFb-SMMHC, uHTS; Runt-related transcription factor 1 (Homo sapiens) + Core-binding factor subunit beta …; Cerulean-Runt/Venus-CBFb-SMMHC FRET ratio 530/480, 1 h; inhibition, % at 20 µM; 220,000 tested, 0.74% active;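 active = mean inhibition across duplicate retests at 20 µM reaching about 50%, limit read from the data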;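 note: 0% = DMSO wells and 100% = wells with excess untagged CBFb-SMMHC; inhibitors lower the FRET ratio by blocking Runt binding to CBFb-SMMHC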
# Wee1 stab conf: Wee1 degradation inhibitors, confirmation, cell-based, HeLa, Wee1K328M-luciferase, luminescence, triplicate. activation, % at 5 µM. HeLa Luc-Wee1K328M degradation; vehicle 0%, proteasome-blocked wells 100%. shares compounds with Wee1 degr inh. 1,100 tested, 4% active; in the data active = activation above about 8.9%
# Numbers without * were called inactive; ? = inconclusive; · = not tested or not shown. In the library only some 2.9% were active in any assay of this set; here they are far more common.
SMILES,Runt-CBFb FRET,Wee1 degr inh,RanGTP-Imp inh,AI-2 QS mod,KLK7 zymogen act,Runt-SMMHC FRET,Wee1 stab conf
Cc1cccc(/C=N/NC(=O)c2cc(C3CC3)nc3ccccc23)n1,·,·,1.9,11.1,-0.2,·,·
Cn1nnnc1SCC(=O)Nc1ccc(Oc2ccccc2)cc1,-0.3,2.8,0.5,9.3,0.5,-1.1,·
O=C(NC(=S)Nc1ccc2c(c1)OCCO2)c1cccc2ccccc12,0.1,11.9*,2.8,8.2,-0.4,-0.6,-0.1
COc1cc(OC)c(NC(=O)/C=C/C(=O)O)cc1Cl,21.6,12.2*,2.0,10.0,-0.2,-3.7,0.2
COc1ccc(C2=NN(C(=O)CN3CCCCC3)C(c3ccc(OC)cc3)C2)cc1 (configuration not stated),1.1,13.3*,-5.9,24.7,0.4,-0.1,2.6
Cc1ccc(S(=O)(=O)NCC2CCN(C(=O)C(=O)c3cccs3)CC2)cc1,·,·,·,·,-0.1,·,·
N#Cc1ccccc1S(=O)(=O)N1CCN(C(=O)[C@@H]2CCCN2C(=O)c2cccs2)CC1,·,·,·,·,0.1,·,·
CCc1cc2cc(C)cc(C)c2nc1SCC(=O)Nc1cc(C)on1,0.3,11.0*,-0.6,-3.7,-0.2,2.8,-0.2
COc1ccc(N(CC(=O)Nc2ccc(S(=O)(=O)N3CCCCC3)cc2)S(C)(=O)=O)cc1OC,2.1,24.0*,0.7,19.1,1.1,-0.6,0.0
CC(C1CC1)N(Cc1ccccc1)C(=O)NC(=O)c1ccc(F)cc1 (configuration not stated),0.2,34.0*,-1.4,24.6,-0.3,0.7,-0.5
O=S(=O)(c1ccc(Oc2ncnc3scc(-c4ccccc4)c23)cc1)N1CCOCC1,-0.5,18.5*,-1.9,2.7,0.5,-1.0,0.0
CC(=O)c1c(C)[nH]c(C(=O)NCc2ccco2)c1C,-0.3,11.7*,1.5,29.0,-0.9,-2.3,4.2
Cc1c(C(=O)O)sc2nc(/C=C/c3cccc(O)c3)[nH]c(=O)c12,·,·,-1.6,11.4,-4.2,·,·
CCOc1ccc(N(C(C)C(=O)Nc2ccc(OC)cc2)S(C)(=O)=O)cc1 (configuration not stated),-2.1,-1.1,0.2,11.5,-0.1,0.6,·
C[C@H](NC(=O)c1nc[nH]c1C(=O)N1CCNCC1)C(=O)OCc1ccccc1,·,·,-0.9,25.5,-0.4,·,·
CCc1ccc2nc(NC(=O)c3ccc(N4C(=O)CCC4=O)cc3)sc2c1,1.2,4.9,5.8,3.4,-10.3,0.2,·
O=S(=O)(c1ccc(N2CCN(Cc3ccccc3)CC2)nc1)N1CCCC1,·,·,·,·,0.2,·,·
C=CCn1c(SCC(=O)Nc2ccccc2CC)nnc1-c1ccncc1,1.0,13.4*,4.9,11.7,·,-50.4,2.8
C=CCN=C1NC(c2ccccc2C(F)(F)F)C(C(=O)OC)=C(C)N1Cc1ccc(C(F)(F)F)cc1 (configuration not stated),·,·,·,·,0.3,·,·
CCOC(=O)C1=C(CSc2nc(C)cc(C)c2C#N)OC(N)=C(C#N)C1c1cccs1 (configuration not stated),27.5,-2.5,·,·,·,16.2,·
Cc1csc(NC(=O)c2cc(C)nc3ccccc23)n1,0.0,5.3,4.2,4.1,-0.4,7.5,·
COc1ccc(-c2noc(CSc3nc(-c4ccccc4)cc(=O)[nH]3)n2)cc1OC,-2.9,14.0*,0.4,49.1,-0.1,-0.1,-0.2
Cc1ccn2cc(CNS(=O)(=O)c3cccs3)nc2c1,4.3,13.2*,1.0,15.6,0.1,1.5,-1.4
Cc1cc(/C=N/NC(=O)COc2cccc3cccnc23)c(C)n1-c1ccc(O)cc1,1.6,14.1*,5.8,12.7,-0.1,4.9,0.4
Cc1cc(C)nc(NC(=O)c2ccc(COc3ccccc3Cl)cc2)c1,0.8,14.0*,-4.3,14.2,-0.3,1.2,2.2
SMILES,Runt-CBFb FRET,Wee1 degr inh,RanGTP-Imp inh,AI-2 QS mod,KLK7 zymogen act,Runt-SMMHC FRET,Wee1 stab conf
CCc1ccc(CCNC(=O)OCCCN2CCC3(CCC(C)CC3)C2=O)cc1 (configuration not stated),·,·,·,·,0.4,·,·
Cc1nn(-c2ccccc2)c(C)c1-c1cc(C(=O)N/N=C/c2cccnc2)[nH]n1,-0.3,19.4*,-3.7,12.5,0.5,2.1,3.0
CN(C)S(=O)(=O)c1cccc(NC(=O)CNCC2CCCCC2)c1,0.7,12.0*,3.7,26.6,0.4,2.3,0.6
CCn1nc(NC(=O)COC)c2cc3cc(C)ccc3nc21,·,·,?,14.5,2.3,·,·
O=c1c(N2CCOCC2)coc2ccccc12,-2.5,1.9,2.6,6.8,0.0,-2.0,·
COc1ccc(CNCCC2(Cc3ccccc3)CC(C)N(C)CC2C)cc1OC (configuration not stated),-0.7,16.8*,-0.5,-3.6,0.4,-1.7,-0.2
COC(=O)[C@]12C[C@H](CC(=O)N3CCCC3)C(=O)N(Cc3ccco3)C1=C[C@H](C1CCCC1)O[C@@H]2C,·,·,·,·,-0.2,·,·
O=C(Oc1ccc([N+](=O)[O-])cc1)c1cncc(Br)c1,-0.8,-2.0,-2.5,13.6,-0.4,1.4,·
CC(C)c1ccc2[nH]c(O)c(N=NC(=O)c3cccc(S(=O)(=O)Nc4ccccc4Cl)c3)c2c1,-0.2,19.9*,2.1,5.8,-0.2,-14.6,0.4
O=C(Nc1ccn(CCCNCCCN2CCCC2=O)c(=O)n1)OCc1ccccc1,·,·,·,·,0.2,·,·
CC1CCCN(Cc2c(O)ccc3c(=O)c(-c4ccc(Cl)cc4)coc23)C1 (configuration not stated),·,·,-4.4,20.6,-0.8,·,·
COc1cc(C(=O)NCC(=O)OCC(=O)c2ccc[nH]2)cc(OC)c1OC,2.2,14.1*,1.1,13.5,0.1,-0.1,-0.5
COc1ccc(Br)cc1CNC(=O)CCCc1cn(C)c2ccccc12,-2.2,11.1*,-3.1,16.5,1.7,0.2,-3.9
CCOC(=O)COc1cccc2c(=O)n(CC(=O)NCCc3ccccc3)ccc12,-0.9,0.1,-2.4,3.4,0.4,4.9,·
O=C(O)c1ccc(/C=N/Nc2ccc(C(F)(F)F)cn2)cc1,0.9,12.7*,-2.2,25.3,0.1,-3.4,-1.7
O=C(O)CCCn1cc(NC(=O)c2cccc(F)c2)cn1,0.3,13.4*,8.6,4.1,0.4,-2.7,0.5
